Experiment [1] in a line: S. cerevisiae growth inhibition in permissive medium (OD615), pilot counter-assay for S. cerevisiae lifespan shortening project, permissive growth control (AID 705). Conditions: OD615, 24 h, at 10 µM, hits give high values. Summed up:
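System: Engineered DeaD yeast | Buffer or medium: SC raffinose/galactose permissive medium | Doses: 10 µM single dose, 0.25% DMSO | Times: 24 h exposure, 30 °C | Measured by: OD615 turbidity read | Read-out: Yeast growth inhibition indicated by reduced 24 h OD615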

Experiment [2] in a line: S. cerevisiae growth inhibition in restrictive medium, OD615, pilot screen, restrictive growth control, yeast lifespan reduction project (AID 706;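 active = growth inhibition above a set limit, 3 SD over mean compound inhibition, in both replicates, cut at about 43% in these data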;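 also: modified DeaD lifespan yeast strain shifted to restrictive glucose medium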). The conditions noted are these: OD615, 48 h, at 10 µM, hits give high values. Summed up:
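Assay system: engineered S. cerevisiae DeaD strain; Buffer or medium: CSMM-D glucose medium; Dosing: 10 µM compound, 0.25% DMSO; Times: cell pre-growth 4 h, compound exposure 48 h, 30 °C; Detection: absorbance (optical density) measured at 615 nm.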

Experiment [3] can be described thus: doxorubicin toxicity protection in MRP-1 cells – H69AR cells, CellTiter-Glo, duplicate, MRP-1 activator project, pilot screen (AID 807;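 active = viability increase at or above a cutoff of the median across tested compounds plus 3 SD, cut at about 8.5% in these data, passing the limit was not always enough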;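 also: compound pretreatment 18-22 h then 72 h combined with doxorubicin; 0% = doxorubicin alone and 100% = vehicle without doxorubicin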). The conditions noted are these: H69AR viability with doxorubicin, CellTiter-Glo luminescence; at 10 µM; hits give high values.
Experiment [4] is described as follows: viability of HCT116 without oncogenic beta-catenin – human colon tumor cells, pilot screen (AID 823;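 active = cell viability at or below a set limit in both duplicate runs, the limit being the all-compound median minus 4 SD, cut at about 23% in these data, passing the limit was not always enough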;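 also: 0% = wells killed by 20 µM Hyamine and 100% = untreated DMSO cell wells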). The conditions noted are these: HCT116 beta-catenin knockout viability, CellTiter-Glo, 60 h; at 10 µM; hits give low values. (ATP-based viability assays read luminescence as a measure of living cells.)
The nature of experiment [5]: viability of PTEN-null HCT116 cells – cell-based, HCT116 clonal line, CellTiter-Glo, pilot screen (AID 824;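 active = viability at or below 27.92% in each of two runs, the all-compound median minus 4 SD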;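 also: 0% = 20 µM Hyamine control and 100% = vehicle cell control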). Conditions: HCT116 PTEN-deleted viability, 60 h, at 10 µM, hits give low values.
A short description of experiment [6]: RAM pathway blockade in budding yeast – dse1pr::URA3 reporter, 5-FOA selection, pilot screen (AID 869;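 active = inhibition over a set limit, the all-compound mean plus 3 SD, in both replicate runs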;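 also: 0% = DMSO wells with no growth and 100% = 10 µM 1-NA-PP1 with full growth; RAM network block rescues cells from 5-FOA so hits raise OD615 growth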). The conditions noted are these: S. cerevisiae dse1pr::URA3 5-FOA growth, OD615, 2 d; at 10 µM; hits give high values; strain carries analog-sensitive mutant Cbk1 kinase.
Experiment [7] in a line: RAM signaling pathway blockade in yeast – S. cerevisiae, Pdr1DBD-CYC8 efflux-inhibited sensitized strain, primary screen (AID 1298;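 active = RAM network inhibition above 8.4% in each of two replicates, 3 SD over the compound average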;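 also: 0% = DMSO untreated cells without growth and 100% = 10 µM 1-NA-PP1 full growth; higher means more yeast growth rescued from 5-FOA killing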). The conditions noted are these: S. cerevisiae cbk1-as DSE1-URA3 strain, 5-FOA growth OD615, 2 d; at 50 µM; hits give high values.

Structures are written as SMILES. Values without a mark were called inactive. Inconclusive results are not listed. Calls of active or inactive are those of the source.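 The calls were made as follows, unless noted: active = growth inhibition above 25% in both replicates, a cutoff set 3 SD above the mean; inconclusive = above 25% in only one replicate; inactive = the rest.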

In the case of `O=S(=O)(c1cccc(-c2nnc(-c3cccnc3)o2)c1)N1CCCCC1`, the figures for the growth inhibition in experiment [1] and in experiment [2] were 1.58% and -5.17%, respectively. Further, the viability increase in experiment [3] was -3.4%. Further, the viability – broadly, a read-out of living cells in per cent, often relative to untreated cells – in experiment [4] is 86.9%; in experiment [5], 84.7%. Also, the inhibition – broadly, the relative decrease from the control value, in per cent – in experiment [6] is 1.22%. Moreover, in experiment [7], the RAM network inhibition was 2.99%.
As to `CCNC(=O)c1c(N)sc2c1CCCCC2`, the results for the growth inhibition in experiment [1] and in experiment [2] were -5.81% and 1.6%, respectively. In experiment [3], the viability increase was -2.57%. Further, the figures for the viability in experiment [4] and in experiment [5] were 103% and 100%, respectively. In experiment [6], the inhibition was 1.88%. The RAM network inhibition in experiment [7] is 4.23%.
As to `Cn1c(SCc2nc3ccccc3[nH]2)nnc1-c1cccnc1`, the growth inhibition in experiment [1] is 3.69%; in experiment [2], 24.8%. Besides, the viability increase in experiment [3] was -2.45%. The viability in experiment [4] was 95.1%; in experiment [5] it was 99.1%. Besides, the inhibition in experiment [6] is 2.94%. In addition, the RAM network inhibition in experiment [7] was 5.38%.
Regarding `COc1ccc(-c2nn(CC(=O)N(C)C)c(=O)c3ccccc23)cc1`, the results for the growth inhibition in experiment [1] and in experiment [2] were -7.62% and -6.71%, respectively. In addition, the viability increase in experiment [3] is -1.08%. The results for the viability in experiment [4] and in experiment [5] were 99.8% and 86.4%, respectively. In experiment [6], the inhibition is 1.01%. Moreover, the RAM network inhibition in experiment [7] was 0.6%.
With `CSCC[C@@H](C(=O)O)N1Cc2ccccc2C1=O`, the growth inhibition was 7.93% in experiment [1] and 6.17% in experiment [2]. In addition, the viability increase in experiment [3] was 0%. In addition, the viability in experiment [4] is 105%; in experiment [5], 103%. The inhibition in experiment [6] was 1.69%. The RAM network inhibition in experiment [7] was -0.16%.
Regarding `CC1(C)CC(=O)C2=C(C1)N(c1ccc(F)cc1)C(=O)CC2c1cccnc1` (stereo not given), the growth inhibition was 0.065% in experiment [1] and -2% in experiment [2]. Moreover, in experiment [3], the viability increase was -2.17%. In addition, the results for the viability in experiment [4] and in experiment [5] were 95.9% and 100%, respectively. Further, in experiment [6], the inhibition is 2.41%. Also, in experiment [7], the RAM network inhibition is 5.94%.
On to `CC(C)(C)OC(=O)N1CCC(C(N)=O)CC1`, for which the growth inhibition in experiment [1] was -1.93%; in experiment [2], 0.2%. The viability increase in experiment [3] is -0.33%. Also, the viability was 103% in experiment [4] and 104% in experiment [5]. Moreover, the inhibition in experiment [6] is 0.535%. In addition, the RAM network inhibition in experiment [7] is 0.06%.
Turning to `COc1ccccc1C1(CC(=O)O)CCOC(C)(C)C1` (stereo not given), the growth inhibition was -2.27% in experiment [1] and -9.79% in experiment [2]. Further, in experiment [3], the viability increase is -1.61%. In addition, the values for the viability in experiment [4] and in experiment [5] were 90.9% and 92.2%, respectively. Besides, the inhibition in experiment [6] is 0.095%. For the same compound, the RAM network inhibition in experiment [7] is -1.44%.
On to `CN(C)c1oc(-c2ccccc2Cl)nc1S(=O)(=O)c1ccccc1`, for which the growth inhibition is -17.1% in experiment [1] and 0.09% in experiment [2]. The viability increase in experiment [3] is -0.11%. Besides, the results for the viability in experiment [4] and in experiment [5] were 95.5% and 93.2%, respectively. In addition, the inhibition in experiment [6] is 1.2%. Besides, the RAM network inhibition in experiment [7] was 17% (active).
Turning to `Cc1oc2cc(O)ccc2c(=O)c1N1C(=O)c2ccccc2C1=O`, the growth inhibition is -5.69% in experiment [1] and 0.06% in experiment [2]. For the same compound, the viability increase in experiment [3] was 1.85%. Also, the viability in experiment [4] is 98.2%; in experiment [5] it was 99.8%. The inhibition in experiment [6] was 1.11%. The RAM network inhibition in experiment [7] is 1.15%.
As to `COCCNC(=O)Cn1cnc2c1c(=O)n(C)c(=O)n2C`, the growth inhibition in experiment [1] was -16.3%; in experiment [2] it was -12.6%. In experiment [3], the viability increase is -0.95%. The viability in experiment [4] was 97.6%; in experiment [5], 98.3%. Further, the inhibition in experiment [6] is 1.23%. The RAM network inhibition in experiment [7] was 3.4%.
For `CC(=O)NCCc1nc2ccccc2n1Cc1ccccc1`, the growth inhibition in experiment [1] was 1.21%; in experiment [2], -2.44%. For the same compound, the viability increase in experiment [3] was -2%. The viability in experiment [4] is 106%; in experiment [5], 98.8%. Further, in experiment [6], the inhibition was 1.33%. In experiment [7], the RAM network inhibition was 3.58%.
As to `Cn1c(=O)oc2cc(S(=O)(=O)NCc3ccco3)ccc21`, the growth inhibition was 2.12% in experiment [1] and 5.31% in experiment [2]. For the same compound, in experiment [3], the viability increase was -4.38%. Besides, the viability in experiment [4] is 101%; in experiment [5], 93.8%. Moreover, the inhibition in experiment [6] is 1.41%. For the same compound, the RAM network inhibition in experiment [7] was 3.2%.
With `CCCCCCN1C(=O)C(O)=C(C(C)=O)C1c1ccc(Cl)cc1` (stereo not given), the values for the growth inhibition in experiment [1] and in experiment [2] were -6.47% and 7.25%, respectively. Further, the viability increase in experiment [3] was 0.3%. Also, the viability is 106% in experiment [4] and 100% in experiment [5]. Besides, the inhibition in experiment [6] was -0.245%. In addition, the RAM network inhibition in experiment [7] was 8.31%.
In the case of `COc1ccc(-c2cn3c(C)c(C(=O)N4CCN(c5ccc(OC)cc5)CC4)sc3n2)cc1`, the values for the growth inhibition in experiment [1] and in experiment [2] were -5.73% and -9.94%, respectively. Further, the viability increase in experiment [3] is -1.79%. Moreover, the results for the viability in experiment [4] and in experiment [5] were 103% and 104%, respectively. In addition, in experiment [6], the inhibition was 2.58%. For the same compound, in experiment [7], the RAM network inhibition was 3.17%.
On to `CC1=C(C(=O)OC2CCCCCCC2)C(c2ccc(O)cc2)NC(=O)N1` (stereo not given), for which the figures for the growth inhibition in experiment [1] and in experiment [2] were -3.17% and 4.04%, respectively. Further, the viability increase in experiment [3] was -0.32%. Also, the viability in experiment [4] is 73.8%; in experiment [5] it was 72%. The inhibition in experiment [6] is 1.85%. The RAM network inhibition in experiment [7] is 3.65%.
On to `CN(C)/C=N/c1c(C#N)cnn1-c1ccccc1`, for which the growth inhibition in experiment [1] was -5.88%; in experiment [2], -14.5%. In experiment [3], the viability increase is -1.11%. Besides, the figures for the viability in experiment [4] and in experiment [5] were 103% and 96.6%, respectively. In addition, in experiment [6], the inhibition was 1.95%. The RAM network inhibition in experiment [7] was 4.32%.
On to `Cc1ccc2c(c1)NC(=O)C(CC(=O)NCCCN1CCCCC1C)O2` (stereo not given), for which the growth inhibition in experiment [1] is 6.71%; in experiment [2], 8.33%. Besides, the viability increase in experiment [3] is -1.72%. The viability in experiment [4] and in experiment [5] was 101% throughout. In addition, in experiment [6], the inhibition is -0.48%. For the same compound, in experiment [7], the RAM network inhibition is 1.25%.
For `COC(=O)C1=C(N)OC2=C(C(=O)CC(C)(C)C2)C1c1cccnc1` (stereo not given), the growth inhibition in experiment [1] is -3.42%; in experiment [2], -15.1%. For the same compound, in experiment [3], the viability increase is -1.92%. Moreover, the viability in experiment [4] is 95.4%; in experiment [5] it was 90.4%. In addition, in experiment [6], the inhibition is 0.305%. Moreover, in experiment [7], the RAM network inhibition was 2.43%.
For `Oc1[nH]c2ccccc2c1C=Nc1ccc2c(c1)OCO2`, the figures for the growth inhibition in experiment [1] and in experiment [2] were -18.5% and -9.39%, respectively. For the same compound, in experiment [3], the viability increase is -5.2%. Further, the figures for the viability in experiment [4] and in experiment [5] were 75% and 71.4%, respectively. The inhibition in experiment [6] is 1.74%. Also, the RAM network inhibition in experiment [7] was 1.86%.
On to `OC1CC(c2ccco2)NC2(CCCCC2)C1` (stereo not given), for which the growth inhibition is -4.09% in experiment [1] and 1.06% in experiment [2]. The viability increase in experiment [3] was -1.66%. Also, the viability in experiment [4] is 97.2%; in experiment [5] it was 94.6%. The inhibition in experiment [6] was 0.39%. The RAM network inhibition in experiment [7] was 2.73%.
Take `CC(=O)c1sc2ccccc2c1OC(=O)c1ccco1`: the figures for the growth inhibition in experiment [1] and in experiment [2] were -9.99% and -11.4%, respectively. For the same compound, the viability increase in experiment [3] is -4.46%. Moreover, the figures for the viability in experiment [4] and in experiment [5] were 83% and 85.3%, respectively. In addition, the inhibition in experiment [6] was 0.39%. Further, in experiment [7], the RAM network inhibition was 1.97%.
Take `Cc1ccnc(Nc2nc3ccccc3o2)n1`: the growth inhibition was 2.6% in experiment [1] and 24.6% in experiment [2]. Also, the viability increase in experiment [3] was -4.36%. In addition, the viability was 62% in experiment [4] and 57.7% in experiment [5]. Also, the inhibition in experiment [6] is 0.905%. Moreover, the RAM network inhibition in experiment [7] is 4.15%.
`Cc1csc2nc(CNC(=O)C3CC=CCC3C(=O)O)cn12` (stereo not given): the growth inhibition in experiment [1] was -3.37%; in experiment [2], 16.7%. For the same compound, in experiment [3], the viability increase is -2.9%. In addition, the viability in experiment [4] is 93.7%; in experiment [5], 94%. The inhibition in experiment [6] is 2.62%. Moreover, the RAM network inhibition in experiment [7] is -0.42%.
Consider `CC(=O)c1ccc(OCC(O)CN2CCN(Cc3ccccc3)CC2)cc1` (stereo not given), for which the growth inhibition in experiment [1] was -6.49%; in experiment [2] it was 4.36%. Also, the viability increase in experiment [3] was -1.36%. The viability in experiment [4] is 101%; in experiment [5], 92.1%. The inhibition in experiment [6] is -0.305%. In addition, the RAM network inhibition in experiment [7] is 0.94%.

(Values after PubChem BioAssay.)
